Test results: ChEMBL document CHEMBL1140904, “Synthesis and analysis of novel glycerolipids for the treatment of metabolic syndrome” (J Med Chem, 2009)

Tests used:
Rattus norvegicus [1] = experiment: Effect on fatty acid composition in Wistar rat assessed as change in liver MUFA level at dose equivalent to 85 umol of tetradecylthioacetic acid, po after 6 days; format: functional
Summary of the method: (§1)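 Male Wistar rats were gavaged once daily for 6 days with compound in 0.5% CMC at 85 or 250 µmol TTA-equivalent per animal. Controls received palmitic acid. Liver was homogenized in 0.25 M sucrose/10 mM HEPES pH 7.4/1 mM EDTA at 0-4 °C. Lipids were extracted with chloroform:methanol 2:1 and spiked with 21:0 internal standard. Fatty acids were BF3-methanol transesterified and quantified as wt%. Values are mean ± SD, n=5.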

Rattus norvegicus [2] = experiment: Effect on fatty acid composition in Wistar rat assessed as change in liver LCn-6/18:2 level at dose equivalent to 85 umol of tetradecylthioacetic acid, po after 6 days; format: functional; summary of the method: as §1
Rattus norvegicus [3] = experiment: Effect on fatty acid composition in Wistar rat assessed as change in liver MUFA level at dose equivalent to 250 umol of tetradecylthioacetic acid, po after 6 days; format: functional; summary of the method: as §1
Rattus norvegicus [4] = experiment: Effect on fatty acid composition in Wistar rat assessed as change in liver LCn-6/18:2 level at dose equivalent to 250 umol of tetradecylthioacetic acid, po after 6 days; format: functional; summary of the method: as §1
Rattus norvegicus [5] = experiment: Decrease in plasma cholesterol level in po dosed Wistar rat after 6 days; format: functional, organism-based
Summary of the method: (§2)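 Male Wistar rats (170-210 g), housed in pairs with chow and water, were gavaged once daily for 6 days with test lipid in 0.5% (w/v) carboxymethylcellulose at 85 or 250 µmol TTA-equivalent per animal. Controls received palmitic acid in CMC. Plasma triacylglycerol and cholesterol were measured with an enzymatic kit, and liver levels were also determined. Values are mean ± SD, n=5 rats.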

Rattus norvegicus [6] = experiment: Decrease in liver triacylglycerol level in Wistar rat at dose equivalent to 250 umol of tetradecylthioacetic acid, po after 6 days relative to control; format: functional; design: scale not given: the % may be the effect or the level left; summary of the method: as §2
Rattus norvegicus [7] = experiment: Effect on fatty acid composition in Wistar rat assessed as change in plasma saturated fatty acid level at dose equivalent to 250 umol of tetradecylthioacetic acid, po after 6 days; format: functional
Rattus norvegicus [8] = experiment: Induction of PPAR-alpha-regulated mitochondrial fatty acyl-CoA oxidase activity in Wistar rat at dose equivalent to 250 umol of tetradecylthioacetic acid, po after 6 days relative to control; format: functional; settings: in the assay text read “peroxisomal fatty acyl-CoA oxidase” for “mitochondrial fatty acyl-CoA oxidase”
Summary of the method: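 Rats were dosed by gastric intubation for 6 days at 85 or 250 µmol TTA-equivalent in 0.5% CMC, with palmitic acid controls. Fatty acyl-CoA oxidase was measured in the liver postnuclear fraction by a coupled assay, following H2O2 production as the rise in dichlorofluorescein absorbance with palmitoyl-CoA. Mean ± SD, n=5.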

Rattus norvegicus [9] = experiment: Induction of PPAR-alpha-regulated CPT2 activity in po dosed Wistar rat after 6 days relative to control; format: functional
Summary of the method: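 Wistar rats were dosed orally for 6 days (85 or 250 µmol TTA-equivalent in 0.5% CMC; palmitic acid controls). CPT-II activity was measured in the liver mitochondrial fraction, prepared from sucrose/HEPES pH 7.4/EDTA homogenate at 0-4 °C. Means ± SD from 5 rats per group.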

Rattus norvegicus [10] = experiment: Effect on fatty acid composition in Wistar rat assessed as change in plasma saturated fatty acid level at dose equivalent to 85 umol of tetradecylthioacetic acid, po after 6 days; format: functional
Rattus norvegicus [11] = experiment: Effect on fatty acid composition in Wistar rat assessed as change in plasma LCPUFA, n-6 level at dose equivalent to 85 umol of tetradecylthioacetic acid, po after 6 days; format: functional

In the case of `CCCCCCCCCCCCCCSCC(=O)OC[C@H](COP(=O)([O-])OCC[N+](C)(C)C)OC(=O)CSCCCCCCCCCCCCCC` [PHOSPHATIDYLCHOLINE], the Activity (Rattus norvegicus [1]) is reported as 16.66%, the Activity (Rattus norvegicus [2]) is reported as 2.19% and the Activity (Rattus norvegicus [3]) is reported as 16.33%. The Activity (Rattus norvegicus [4]) was 3.49%, the Activity (Rattus norvegicus [5]) was “Dose-dependent effect” and the Activity (Rattus norvegicus [6]) was 25%. The Activity (Rattus norvegicus [7]) was 35.25%, the “fold change (FC)” value (Rattus norvegicus [8]) was 5 and the “fold change (FC)” value (Rattus norvegicus [9]) was 3. It also gave an Activity (Rattus norvegicus [10]) of 35.65% and an Activity (Rattus norvegicus [11]) of 19.06%.
